What all share (type): functional
For one test, the system named is Staphylococcus aureus. Put plainly: Antibacterial activity Staphylococcus aureus ATCC 25923 after 24 hrs at 30 degC by agar diffusion technique. Put shortly: (§1)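 Agar diffusion method. Bacteria were maintained on Mueller Hinton agar, and the agar medium was inoculated with each test organism. Plates were incubated 24 h at 30 °C, then the diameter of the inhibition zone was measured in mm and reported as the mean diameter.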

The subject of another test is Micrococcus luteus. Briefly: Antibacterial activity Sarcina lutea ATCC 9341 after 24 hrs at 30 degC by agar diffusion technique. Put shortly: as §1
(Agar diffusion results depend on both activity and mobility in agar.)

The test system of another test is Bacillus subtilis. Put plainly: Antibacterial activity Bacillus subtilis after 24 hrs at 30 degC by agar diffusion technique. Summed up: as §1
The subject of the next test is Pseudomonas aeruginosa. Put plainly: Antibacterial activity Pseudomonas aeruginosa after 24 hrs at 30 degC by agar diffusion technique. Summed up: as §1
For another test, the system named is Escherichia coli. Briefly: Antibacterial activity Escherichia coli ATCC 25922 after 24 hrs at 30 degC by agar diffusion technique. Summed up: as §1
In a further test the test system is Candida albicans. Put plainly: Antifungal activity Candida albicans ATCC 10231 after 48 hrs at 28 degC by agar diffusion technique. Put shortly:
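Fungi were maintained on Mueller Hinton agar and tested by diffusion on agar seeded with the organism. After 48 h incubation at 28 °C, the inhibition zone diameter (mm, mean) was measured.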

The values below come from ChEMBL document CHEMBL1153370, “New pyridazine derivatives: synthesis, chemistry and biological activity” (2009).

As for `COC(=O)[C@H]1[C@H](C(=O)OC)[C@H](C(=O)c2ccc(Cl)cc2)N2N=CC=C[C@@H]12`, the “Diameter of inhibition zone” value in the test on Staphylococcus aureus was 23 mm; with Micrococcus luteus, 54 mm; in the test on Bacillus subtilis, 36 mm; with Pseudomonas aeruginosa it was 15 mm; with Escherichia coli, 31 mm; in the test on Candida albicans, 27 mm.
As for `Cc1ccc(C(=O)[C@@H]2C[C@H](C#N)[C@@H]3C=CC=NN23)cc1`, the “Diameter of inhibition zone” value came to 46 mm in the test with Staphylococcus aureus; 67 mm with Micrococcus luteus; 39 mm in the test on Bacillus subtilis; 19 mm in the test on Pseudomonas aeruginosa; 23 mm in the test with Escherichia coli; 30 mm in the test with Candida albicans.
With `COC(=O)c1c(C(=O)OC)c2cccnn2c1C(=O)c1ccc(F)cc1`, the “Diameter of inhibition zone” value in the test with Staphylococcus aureus is on record as 27 mm; in the test with Micrococcus luteus it was 52 mm; in the test on Bacillus subtilis, 23 mm; in the test on Pseudomonas aeruginosa, 15 mm; in the test with Escherichia coli it was 21 mm; with Candida albicans it was 21 mm.
With `COC(=O)[C@H]1[C@H](C(=O)OC)[C@H](C(=O)c2ccc(C)cc2)N2N=CC=C[C@@H]12`, the “Diameter of inhibition zone” value in the test on Staphylococcus aureus amounted to 47 mm; in the test with Micrococcus luteus it was 59 mm; in the test on Bacillus subtilis it was 38 mm; with Pseudomonas aeruginosa, 17 mm; in the test on Escherichia coli, 37 mm; in the test on Candida albicans it was 29 mm.
For the compound `COC(=O)c1c(C(=O)OC)c2cccnn2c1C(=O)c1ccc(Cl)cc1`, the “Diameter of inhibition zone” value in the test with Staphylococcus aureus came to 30 mm; with Micrococcus luteus it was 57 mm; in the test with Bacillus subtilis it was 26 mm; in the test with Pseudomonas aeruginosa, 18 mm; in the test on Escherichia coli, 31 mm; with Candida albicans, 24 mm.
As for `COC(=O)c1c(C(=O)OC)c2cccnn2c1C(=O)c1ccc(C)cc1`, the “Diameter of inhibition zone” value in the test with Staphylococcus aureus is 46 mm; in the test on Micrococcus luteus, 65 mm; in the test with Bacillus subtilis, 26 mm; in the test on Pseudomonas aeruginosa, 19 mm; in the test on Escherichia coli, 25 mm; in the test on Candida albicans, 29 mm.
In the case of `N#C[C@H]1C[C@@H](C(=O)c2ccc(F)cc2)N2N=CC=C[C@@H]12`, the “Diameter of inhibition zone” value is 26 mm in the test on Staphylococcus aureus; 50 mm in the test on Micrococcus luteus; 27 mm in the test with Bacillus subtilis; 14 mm in the test with Pseudomonas aeruginosa; 20 mm with Escherichia coli; 23 mm in the test with Candida albicans.
For `CCOC(=O)c1cc(C(=O)c2ccc(Cl)cc2)n2ncccc12`, the “Diameter of inhibition zone” value in the test on Staphylococcus aureus came out at 25 mm; in the test with Micrococcus luteus it was 48 mm; in the test on Bacillus subtilis, 25 mm; in the test with Pseudomonas aeruginosa it was 20 mm; in the test on Escherichia coli, 33 mm; in the test on Candida albicans, 30 mm.
As to `COC(=O)[C@@H]1[C@H](C(=O)OC)[C@H](C(=O)c2ccc(F)cc2)N2N=CC=C[C@@H]12`, the “Diameter of inhibition zone” value with Staphylococcus aureus was 29 mm; in the test on Micrococcus luteus it was 60 mm; with Bacillus subtilis, 37 mm; in the test on Pseudomonas aeruginosa it was 18 mm; with Escherichia coli, 35 mm; with Candida albicans, 24 mm.
`COC(=O)[C@@H]1[C@H](C(=O)OC)[C@H](C(=O)c2ccc(Cl)cc2)N2N=CC=C[C@@H]12`: the “Diameter of inhibition zone” value with Staphylococcus aureus is 33 mm; in the test with Micrococcus luteus it was 56 mm; in the test on Bacillus subtilis it was 39 mm; in the test on Pseudomonas aeruginosa it was 18 mm; in the test with Escherichia coli, 32 mm; in the test with Candida albicans, 25 mm.
For the compound `O=C(C[n+]1ccccn1)c1ccc(Cl)cc1.[Br-]`, the “Diameter of inhibition zone” value is listed as 36 mm in the test on Staphylococcus aureus; 57 mm in the test with Micrococcus luteus; 32 mm in the test on Bacillus subtilis; 20 mm with Pseudomonas aeruginosa; 36 mm in the test on Escherichia coli; 29 mm in the test with Candida albicans.
